Results on two compounds are retold here after ChEMBL document CHEMBL1152321, “Recent advances in the chemistry and biology of new generation taxoids” (J Nat Prod, 2009).

The subject of data set [1] is DLD-1. As to the kind of experiment: Antitumor activity against human DLD1 cells expressing P-glycoprotein xenografted in SCID mouse assessed as tumor growth delay at 40 mg/kg, iv administered on day 5, 8, 11 post tumor implantation. Type of data set: functional. An outline of the steps:
(§1)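 SCID mice carrying subcutaneous Pgp+ DLD-1 human colon tumours were dosed i.v. q3d×3 on days 5, 8 and 11 after implant, in Tween/EtOH vehicle, with vehicle and untreated control groups. Growth delay was compared with controls by Cox-Mantel test. Cures were mice with no palpable tumour on day 167. Toxicity was counted as death or more than 20% body-weight loss.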

The species named for data set [2] is Mus musculus. In words: Toxicity in SCID mouse assessed as decrease in body weight after day 15 to day 20. The following applies: in vivo. Set-up: scale not given: the % may be the effect or the level left. Format: organism-based.
Data set [3] deals with DLD-1. In words: Antitumor activity against human DLD1 cells expressing P-glycoprotein xenografted in SCID mouse assessed as tumor growth delay at 20 mg/kg, iv administered on day 5, 8, 11 post tumor implantation. Type of data set: functional. An outline of the steps:
as §1

Data set [4] has as its system DLD-1. As to the kind of experiment: Antitumor activity against human DLD1 cells expressing P-glycoprotein xenografted in SCID mouse assessed as no palpable tumors at 10 mg/kg, iv administered on day 5, 8, 11 post tumor implantation measured on day 167. Format: functional, organism-based. Set-up: dose 10 mg/kg. An outline of the steps:
as §1

Data set [5] is described as follows: Cytotoxicity against human primary pancreatic ductal cells up to 10 uM. Type of data set: cell-based.
Data set [6] concerns DLD-1. As to the kind of experiment: Antitumor activity against human DLD1 cells expressing P-glycoprotein xenografted in SCID mouse assessed as tumor growth delay at 10 mg/kg, iv administered on day 5, 8, 11 post tumor implantation. Format: functional. An outline of the steps:
as §1

Data set [7] concerns DLD-1. In words: Antitumor activity against human DLD1 cells expressing P-glycoprotein xenografted in SCID mouse assessed as no palpable tumors at 20 mg/kg, iv administered on day 5, 8, 11 post tumor implantation measured on day 167. Format: functional, organism-based. Set-up: dose 20 mg/kg. An outline of the steps:
as §1

In data set [8] the test system is A2780. In words: Resistance factor, […] harboring point mutation in beta-tubulin. Type of data set: functional.
Data set [9] has as its system MCF7. In words: Resistance factor, ratio of IC50 for P-glycoprotein deficient wild type human MCF7 cells to IC50 for multidrug-resistant human NCI/ADR cells. Type of data set: functional.
Data set [10] is described as follows: Resistance factor, ratio of IC50 for human LCC-6 cells expressing P-glycoprotein to IC50 for P-glycoprotein deficient wild type human LCC-6 cells. Type of data set: functional. Set-up: reference not given here.
Data set [11] can be described thus: Cytotoxicity against P-glycoprotein deficient wild type human LCC-6 cells after 72 hrs. Format: functional, cell-based. To be noted: LCC-6, 72 h.

Active and inactive are the calls of the source. No cut-off for these calls is given here.

For the compound `CC(=O)O[C@@]12CO[C@@H]1C[C@H](O)[C@@]1(C)C(=O)[C@H](OC(=O)C3CC3)C3=C(C)[C@@H](OC(=O)[C@H](O)[C@H](C=C(C)C)NC(=O)OC(C)(C)C)C[C@@](O)([C@@H](OC(=O)c4ccccc4)[C@H]21)C3(C)C`, the Activity in data set [1] was above 150 days; in data set [2], 3%; in data set [3], above 150 days; in data set [5], “Not Active”; in data set [6], 37 days. The outcome in [4] was inactive. The result in data set [7] was Active.

Take `CCC(=O)O[C@H]1C(=O)[C@@]2(C)[C@H]([C@H](OC(=O)c3cccc(OC)c3)[C@]3(O)C[C@H](OC(=O)[C@H](O)[C@H](C=C(C)C)NC(=O)OC(C)(C)C)C(C)=C1C3(C)C)[C@]1(OC(C)=O)CO[C@@H]1C[C@@H]2O`: the Ratio in [8] stood at 5.1; in [9], 0.92; in [10], 0.9. Moreover, the IC50 in data set [11] was 1 nM.
